# According to ChEMBL document CHEMBL1139382, “6-Methoxy-N-alkyl isatin acylhydrazone derivatives as a novel series of potent selective cannabinoid receptor 2 inverse agonists: design, synthesis, and binding mode prediction” (J Med Chem, 2009):
# Calls of active or inactive are those of the source.
# Experiments:
# [1] = molecular target: T1, Cannabinoid receptor 1 (Homo sapiens, UniProt P21554); assay: Inverse agonist activity at human recombinant CB1 receptor expressed CHO cells membrane by [35S]GTPgamma binding assay; format: functional, cell membranes
# In short: (§1)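 GTPγ[35S] binding in CHO membranes expressing recombinant hCB1 or hCB2. Membranes preincubated with GDP (30 μM solution) on ice for at least 15 min, then mixed with GTPγ[35S] and WGA SPA beads. Incubated 1 h at room temperature, centrifuged, held 1 h more, then counted. Eight concentrations (0.001–10 μM) in duplicate, reported as the mean of two. Emax expressed as % of the reference agonist.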
# [2] = molecular target: T2, Cannabinoid receptor 2 (Homo sapiens, UniProt P34972); assay: Inverse agonist activity at human recombinant CB2 receptor expressed CHO cells membrane by [35S]GTPgamma binding assay relative to 2-((1R,2R,5R)-5-hydroxy-2-(3-hydroxypropyl)cyclohexyl)-5-(2-methyloctan-2-yl)phenol; format: functional, cell membranes; in short: as §1
# [3] = molecular target: T2, Cannabinoid receptor 2; assay: Inverse agonist activity at human recombinant CB2 receptor expressed CHO cells membrane by [35S]GTPgamma binding assay; format: functional, cell membranes; in short: as §1
# [4] = tested on: Rattus norvegicus; assay: Inhibition of (3-benzyl-3-methyl-2,3-dihydrobenzofuran-6-yl)(piperidin-1-yl)methanone-induced antiallodynic activity in L5/L6 spinal nerve tight ligated neuropathic pain Sprague-Dawley rat model assessed as paw withdrawal threshold at 10 mg/kg, ip administered 15 mins before 3-benzyl-3-methyl-2,3-dihydrobenzofuran-6-yl)(piperidin-1-yl)methanone challenge; format: functional, organism-based; set-up: dose 10 mg/kg
# In short: (§2)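 Adult male Sprague–Dawley rats (120–150 g). Left L5 and L6 spinal nerves tightly ligated with 6–0 silk under isoflurane. Tested 10–14 days after ligation. Drugs given ip. Vehicle was N-methylpyrrolidone 30%, propylene glycol 30%, ethanol 10%, Cremophor 10% and water. For […], given 15 min before the ip CB2 agonist. Von Frey up–down 50% withdrawal threshold (cutoff 15 g) and %MPE, n = 5 per group.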
# [5] = molecular target: T2, Cannabinoid receptor 2; assay: Displacement of [3H] 2-((1R,2R,5R)-5-hydroxy-2-(3-hydroxypropyl)cyclohexyl)-5-(2-methyloctan-2-yl)phenol from human CB2 receptor expressed CHO-K1 cells by liquid scintillation counting; format: cell-based
# In short: (§3)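 Competition binding on membranes of CHO-K1 cells expressing hCB2 (0.25 μg protein/well). Buffer was 50 mM Tris pH 7.4, 2.5 mM EDTA, 0.5% BSA, with 1 nM [3H]-labelled reference ligand. Nonspecific binding defined with 10 μM unlabelled ligand. Incubated 60 min at 30 °C, then filtered and counted by liquid scintillation. Duplicates at several concentrations. IC50 from a one-site fit, converted to Ki by Cheng–Prusoff.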
# [6] = molecular target: T2, Cannabinoid receptor 2; assay: Binding affinity to CB2 receptor; in short: as §3
# [7] = molecular target: T2, Cannabinoid receptor 2; assay: Agonist activity at human CB2 receptor expressed CHO cells by [35S]GTPgamma binding assay; format: functional, cell-based
# [8] = molecular target: T2, Cannabinoid receptor 2; assay: Binding affinity to CB2 receptor by competition binding assay; in short: as §3
# [9] = molecular target: T2, Cannabinoid receptor 2; assay: Inverse agonist activity at CB2 receptor; format: functional; in short: as §1
# [10] = tested on: Rattus norvegicus; assay: Antiallodynic activity in Sprague-Dawley rat L5/L6 spinal nerve tight ligated neuropathic pain model assessed as paw withdrawal threshold at 10 mg/kg, ip […] ipsilateral injured paw; format: functional, organism-based; set-up: dose 10 mg/kg; in short: as §2
# [11] = molecular target: T1, Cannabinoid receptor 1; assay: Inverse agonist activity at human recombinant CB1 receptor expressed CHO cells membrane by [35S]GTPgamma binding assay relative to 2-((1R,2R,5R)-5-hydroxy-2-(3-hydroxypropyl)cyclohexyl)-5-(2-methyloctan-2-yl)phenol; format: functional, cell membranes; in short: as §1
# T1 sequence (P21554 whole entry): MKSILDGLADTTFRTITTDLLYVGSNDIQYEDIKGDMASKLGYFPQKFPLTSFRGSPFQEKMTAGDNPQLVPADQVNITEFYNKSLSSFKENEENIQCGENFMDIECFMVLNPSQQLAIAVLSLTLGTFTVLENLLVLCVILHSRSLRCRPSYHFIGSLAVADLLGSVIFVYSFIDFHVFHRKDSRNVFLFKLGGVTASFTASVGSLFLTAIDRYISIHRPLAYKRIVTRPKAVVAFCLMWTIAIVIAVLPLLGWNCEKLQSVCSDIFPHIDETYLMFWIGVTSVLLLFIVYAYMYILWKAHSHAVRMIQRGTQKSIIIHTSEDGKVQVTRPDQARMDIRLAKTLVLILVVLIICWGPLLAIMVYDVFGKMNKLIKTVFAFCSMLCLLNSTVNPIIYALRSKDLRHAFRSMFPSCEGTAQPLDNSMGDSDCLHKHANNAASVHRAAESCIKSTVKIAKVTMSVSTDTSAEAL
# T2 sequence (P34972 whole entry): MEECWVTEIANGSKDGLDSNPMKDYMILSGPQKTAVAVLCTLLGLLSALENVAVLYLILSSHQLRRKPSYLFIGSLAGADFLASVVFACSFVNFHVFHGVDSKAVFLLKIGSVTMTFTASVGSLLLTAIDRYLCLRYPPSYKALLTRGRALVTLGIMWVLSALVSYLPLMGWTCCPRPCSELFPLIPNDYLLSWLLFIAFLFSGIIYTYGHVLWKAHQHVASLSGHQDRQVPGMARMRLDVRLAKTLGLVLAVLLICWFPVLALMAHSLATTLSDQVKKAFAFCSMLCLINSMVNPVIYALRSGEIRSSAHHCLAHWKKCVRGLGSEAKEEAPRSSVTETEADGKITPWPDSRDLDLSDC
SMILES,EC50 [1],Emax [2],EC50 [3],other results
CCCCCN1C(=O)/C(=N\NC(=O)C2CCCCC2)c2ccc(OC)cc21,> 10 µM,-105%,0.0287 µM,–
CCCCCN1C(=O)/C(=N\NC(=O)CC(C)C)c2ccc(OC)cc21,> 10 µM,-78%,0.0117 µM,–
CCCCCN1C(=O)/C(=N\NC(=O)CC2CCCCC2)c2ccc(OC)cc21,> 10 µM,-88%,0.043 µM,–
CCCCN1C(=O)/C(=N\NC(=O)c2ccccc2)c2ccc(OC)cc21,> 10 µM,-95%,–,–
CCCCCN1C(=O)/C(=N\NC(=O)C(C)(C)O)c2ccc(OC)cc21,> 10 µM,-99%,0.0147 µM,–
COc1ccc2c(c1)N(Cc1ccccc1)C(=O)/C2=N\NC(=O)c1ccccc1,> 10 µM,-96%,–,–
COc1ccc2c(c1)N(CCC1CCCCC1)C(=O)/C2=N\NC(=O)c1ccccc1,> 10 µM,-104%,–,–
CCCCCCN1C(=O)/C(=N\NC(=O)c2ccccc2)c2ccc(OC)cc21,> 10 µM,-92%,0.0882 µM,Activity [4]: Active; Ki [5]: 0.0899 µM; Ki [6]: 0.0899 µM
CCCCCN1C(=O)/C(=N\NC(=O)C(C)(C)C)c2ccc(OC)cc21,> 10 µM,-78%,0.01 µM,–
COc1ccc(C(=O)c2c(C)n(CCN3CCOCC3)c3cc(I)ccc23)cc1,–,–,–,EC50 [7]: 0.0766 µM
COc1ccc2c(c1)N(CC1CCCCC1)C(=O)/C2=N\NC(=O)C1CCCCC1,> 10 µM,-69%,0.0716 µM,–
CN(c1ccc2c(c1)nc(Cc1ccc3c(c1)CCO3)n2CC1CCCCC1)S(=O)(=O)c1ccccc1,–,–,–,Ki [8]: 0.0012 µM; EC50 [9]: 0.0022 µM; Activity [6]: 0.7 nM
CCCCCN1C(=O)/C(=N\NC(=O)CN2CCOCC2)c2ccc(OC)cc21,> 10 µM,-80%,0.0133 µM,–
COCCN1C(=O)/C(=N\NC(=O)c2ccccc2)c2ccc(OC)cc21,> 10 µM,-60%,0.492 µM,–
CC1(Cc2ccccc2)COc2cc(C(=O)N3CCCCC3)ccc21 (centres undefined),–,–,–,Activity [10]: Active
CCCCCN1C(=O)/C(=N\NC(=O)OC(C)(C)C)c2ccc(OC)cc21,> 10 µM,-97%,0.0159 µM,–
CCCCCN1C(=O)/C(=N\NC(=O)c2ccccc2)c2ccc(OC)cc21,0.263 µM,-108%,–,Emax [11]: 41%
COc1ccc2c(c1)N(CC1CCCCC1)C(=O)/C2=N\NC(=O)c1ccccc1,–,-82%,–,Emax [11]: 40.8%
